The nature of data set [1]: Rate data in phosphate buffer at pH 7.4. It is filed as ADME. In a few lines: (§1)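 Chemical hydrolysis at 37 °C in phosphate buffer (50 mM, μ = 0.15) at pH 2.0 or 7.4. Prodrug (12 mg) dissolved in preheated buffer. Samples withdrawn at intervals and assayed by HPLC. Pseudo-first-order rate constants calculated from the buffer hydrolysis data.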
For data set [2], the species on record is Homo sapiens. Briefly: (§2) Rate data for enzymatic hydrolysis in 80% human serum at pH 7.4; Completely hydrolyzed during 1 min. It is filed as ADME, organism-based. The settings on record: pH 7.4, 1 min.
A short description of data set [3]: The apparent partition coefficient at pH 7.4. It is filed as physicochemical. The note with it: octanol/water. In a few lines: (§3)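 1-Octanol/phosphate buffer (50 mM, μ = 0.15) at pH 2.0 or 7.4. Prodrug (0.8–1.5 mg) in 1.0 mL buffer shaken with 5.0 mL octanol, 1 h at pH 7.4 or 5 min at pH 2.0. Phases separated by centrifugation. Aqueous concentration measured by HPLC before and after shaking. Triplicate, mean reported.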

Data set [4] in a line: The aqueous solubility in phosphate buffer. It is filed as physicochemical. The note with it: read-out: S. The gist of the method:
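Excess solid added to phosphate buffer (50 mM, μ = 0.15, pH 7.4) at room temperature and vortexed 30 min. pH checked and adjusted during solubilization. Suspension centrifuged and filtered (0.45 membrane). Filtrate quantified by HPLC.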

Data set [5] in a line: Rate data in phosphate buffer at pH 2.0. It is filed as ADME. The gist of the method: as §1
Data set [6] is described as follows: as §2. It is filed as ADME. The settings on record: pH 7.4, 1 min.
Data set [7] can be described thus: The apparent partition coefficient at pH 2.0. It is filed as physicochemical. The note with it: octanol/water. In a few lines: as §3
Data set [8] is described as follows: (§4) Rate data for enzymatic hydrolysis in 80% human serum at pH 7.4. It is filed as ADME.
The nature of data set [9]: as §4. It is filed as ADME, organism-based.

For `CCCC(=O)OP(=O)([O-])C(Cl)(Cl)P(=O)([O-])OC(=O)CCC.[Na+].[Na+]`, the K obs in [1] was 0.00037 min⁻¹; in data set [5], 0.014 min⁻¹; in data set [6], “Completely hydrolyzed during 1 min”. Moreover, the half-life is 1.3 days in [1] and 49 min in data set [5]. Further, in [2], the T1/2 result is “Completely hydrolyzed during 1 min”. Moreover, the logD in data set [3] was -2.3; in data set [7], -1.9. For the same compound, the solubility in data set [4] amounted to 172 mg/mL.
As for `CC(C)(C)C(=O)OP(=O)([O-])C(Cl)(Cl)P(=O)([O-])OC(=O)C(C)(C)C.[Na+].[Na+]`, the K obs in data set [8] turned out to be 0.0035 min⁻¹; in [1], 0.000015 min⁻¹; in [5], 0.0013 min⁻¹. The half-life in [1] is 32.9 days; in data set [5], 516 min; in [9] it was 198 min. In addition, the logD was -2.3 in [3] and -2 in [7]. Also, the solubility in [4] was determined as 23.5 mg/mL.
For the compound `CC(=O)OP(=O)([O-])C(Cl)(Cl)P(=O)([O-])OC(C)=O.[Na+].[Na+]`, the results for the K obs in [1], in data set [5] and in [6] were 0.00076 min⁻¹, 0.016 min⁻¹ and “Completely hydrolyzed during 1 min”, respectively. Further, the values for the half-life in data set [1] and in data set [5] were 0.633 days and 45 min, respectively. In addition, the T1/2 entry in [2] is on record as “Completely hydrolyzed during 1 min”. Further, the logD in data set [3] is -2.2; in [7], -1.4. For the same compound, the solubility in [4] was determined as 190 mg/mL.
As for `O=C(OP(=O)([O-])C(Cl)(Cl)P(=O)([O-])OC(=O)c1ccccc1)c1ccccc1.[Na+].[Na+]`, the K obs in data set [1] was 0.000049 min⁻¹; in data set [5], 0.00004 min⁻¹; in data set [6] it was “Completely hydrolyzed during 1 min”. Also, the values for the half-life in data set [1] and in [5] were 9.8 days and 17100 min, respectively. In addition, the T1/2 result in [2] was “Completely hydrolyzed during 1 min”. Further, the logD in data set [3] is -2.3; in data set [7] it was -1.5. Further, in data set [4], the solubility came to 6 mg/mL.
